How the values were obtained:
[1] = system: EH domain of EHD1; assay: ITC of NPF peptides binding to EHD1 EH; parameters: species or system mouse; conditions: for Ka / TΔS / ΔG / ΔH / ΔS: 25 mM MOPS pH 7.0, 1 mM CaCl2
Method in brief: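 Mouse EHD1 EH domain (V437–E534) expressed as a GST fusion, purified on glutathione resin and thrombin-cleaved on beads. Protein and peptides were dialysed at 4°C against 25 mM MOPS pH 7.0, 1 mM CaCl2, with KCl varied where applicable. ITC was run at 20°C unless stated (5–25°C), with 50–200 μM protein in the cell and peptide titrant 10-fold higher. Single-site fit gave Ka, n and ΔH; ΔG = −RTlnKa, and TΔS came from ΔG = ΔH − TΔS.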

[2] = system: Eps15 EH2; assay: ITC of Rsn5-NPF1 with Eps15 EH2; format: binding; conditions: protein concentration in the ITC cell increased to 0.5 mM

Ac-GPSLNPFDEED-NH2 [Rsn5-NPF1]
fold higher affinity than Rfp2-NPF2 ([1]; ITC, EHD1 EH): 100 fold | Ka ([1]; ITC, 5.0 °C): 2.03e+06 M⁻¹ | TΔS ([1]; ITC, 5.0 °C): -0.9542 kcal/mol | ΔG ([1]; ITC, 5.0 °C): -8.02 kcal/mol | ΔH ([1]; ITC, 5.0 °C): -8.986 kcal/mol | ΔS ([1]; ITC, 5.0 °C): −3.43 cal mol^−1 K^−1 | Ka ([1]; ITC, 10.0 °C): 1.71e+06 M⁻¹ | TΔS ([1]; ITC, 10.0 °C): -1.606 kcal/mol | ΔG ([1]; ITC, 10.0 °C): -8.068 kcal/mol | ΔH ([1]; ITC, 10.0 °C): -9.684 kcal/mol | ΔS ([1]; ITC, 10.0 °C): −5.67 cal mol^−1 K^−1 | Ka ([1]; ITC, 15.0 °C): 1.1e+06 M⁻¹ | TΔS ([1]; ITC, 15.0 °C): -2.467 kcal/mol | ΔG ([1]; ITC, 15.0 °C): -7.958 kcal/mol | ΔH ([1]; ITC, 15.0 °C): -10.44 kcal/mol | ΔS ([1]; ITC, 15.0 °C): −8.56 cal mol^−1 K^−1 | Ka ([1]; ITC, 20.0 °C): 814000 M⁻¹ | TΔS ([1]; ITC, 20.0 °C): -3.401 kcal/mol | ΔG ([1]; ITC, 20.0 °C): -7.921 kcal/mol | ΔH ([1]; ITC, 20.0 °C): -11.33 kcal/mol | ΔS ([1]; ITC, 20.0 °C): −11.6 cal mol^−1 K^−1 | Ka ([1]; ITC, 20 °C, KCl 25.0 mM): 302000 M⁻¹ | TΔS ([1]; ITC, 20 °C, KCl 25.0 mM): -3.079 kcal/mol | ΔH ([1]; ITC, 20 °C, KCl 25.0 mM): -10.42 kcal/mol | ΔS ([1]; ITC, 20 °C, KCl 25.0 mM): −10.5 cal mol^−1 K^−1 | Ka ([1]; ITC, 20 °C, KCl 50.0 mM): 168000 M⁻¹ | TΔS ([1]; ITC, 20 °C, KCl 50.0 mM): -3.401 kcal/mol | ΔG ([1]; ITC, 20 °C, KCl 50.0 mM): -7.002 kcal/mol | ΔH ([1]; ITC, 20 °C, KCl 50.0 mM): -10.42 kcal/mol | ΔS ([1]; ITC, 20 °C, KCl 50.0 mM): −11.6 cal mol^−1 K^−1 | Ka ([1]; ITC, 20 °C, KCl 75.0 mM): 115000 M⁻¹ | TΔS ([1]; ITC, 20 °C, KCl 75.0 mM): -3.548 kcal/mol | ΔG ([1]; ITC, 20 °C, KCl 75.0 mM): -6.782 kcal/mol | ΔH ([1]; ITC, 20 °C, KCl 75.0 mM): -10.34 kcal/mol | ΔS ([1]; ITC, 20 °C, KCl 75.0 mM): −12.1 cal mol^−1 K^−1 | Ka ([1]; ITC, 20 °C, KCl 100.0 mM): 86500 M⁻¹ | TΔS ([1]; ITC, 20 °C, KCl 100.0 mM): -4.251 kcal/mol | ΔG ([1]; ITC, 20 °C, KCl 100.0 mM): -6.616 kcal/mol | ΔH ([1]; ITC, 20 °C, KCl 100.0 mM): -10.88 kcal/mol | ΔS ([1]; ITC, 20 °C, KCl 100.0 mM): −14.5 cal mol^−1 K^−1 | Ka ([1]; ITC, 20 °C, KCl 125.0 mM): 65000 M⁻¹ | TΔS ([1]; ITC, 20 °C, KCl 125.0 mM): -4.046 kcal/mol | ΔG ([1]; ITC, 20 °C, KCl 125.0 mM): -6.45 kcal/mol | ΔH ([1]; ITC, 20 °C, KCl 125.0 mM): -10.5 kcal/mol | ΔS ([1]; ITC, 20 °C, KCl 125.0 mM): −13.8 cal mol^−1 K^−1 | Ka ([1]; ITC, 20 °C, KCl 150.0 mM): 53000 M⁻¹ | TΔS ([1]; ITC, 20 °C, KCl 150.0 mM): -4.163 kcal/mol | ΔG ([1]; ITC, 20 °C, KCl 150.0 mM): -6.331 kcal/mol | ΔH ([1]; ITC, 20 °C, KCl 150.0 mM): -10.5 kcal/mol | ΔS ([1]; ITC, 20 °C, KCl 150.0 mM): −14.2 cal mol^−1 K^−1 | Ka ([1]; ITC, 20 °C, KCl 300.0 mM): 24800 M⁻¹ | TΔS ([1]; ITC, 20 °C, KCl 300.0 mM): -4.369 kcal/mol | ΔG ([1]; ITC, 20 °C, KCl 300.0 mM): -5.889 kcal/mol | ΔH ([1]; ITC, 20 °C, KCl 300.0 mM): -10.26 kcal/mol | ΔS ([1]; ITC, 20 °C, KCl 300.0 mM): −14.9 cal mol^−1 K^−1 | Ka ([1]; ITC, 20 °C, KCl 450.0 mM): 17800 M⁻¹ | TΔS ([1]; ITC, 20 °C, KCl 450.0 mM): -4.721 kcal/mol | ΔG ([1]; ITC, 20 °C, KCl 450.0 mM): -5.696 kcal/mol | ΔH ([1]; ITC, 20 °C, KCl 450.0 mM): -10.43 kcal/mol | ΔS ([1]; ITC, 20 °C, KCl 450.0 mM): −16.1 cal mol^−1 K^−1 | Ka ([1]; ITC, 25.0 °C): 606000 M⁻¹ | TΔS ([1]; ITC, 25.0 °C): -4.056 kcal/mol | ΔG ([1]; ITC, 25.0 °C): -7.881 kcal/mol | ΔH ([1]; ITC, 25.0 °C): -11.94 kcal/mol | ΔS ([1]; ITC, 25.0 °C): −13.6 cal mol^−1 K^−1 | non-electrostatic ΔG ([1]; from (Ka)ne, 20°C): -5.2 kcal/mol | ΔCp (change in heat capacity upon binding) ([1]; from response of ΔH to temperature, 5 to 25°, ITC): −150 cal mol^−1 K^−1 | interaction detected by ITC [2]: unable to detect any interaction
